Measured values published in ChEMBL document CHEMBL1145523, “Genetic targeting of the kinase activity of the Met receptor in cancer cells” (Proc Natl Acad Sci U S A, 2007).
Activity calls are given as the source filed them.

Assays:
[1] = test system: DLD1 KD; test: Inhibition of human MSK phosphorylation in DLD1 KD cells carrying inactive MET kinase at 2.5 uM; assay type: cell-based
Method in brief: (§1)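 Parental or MET-KD DLD1 cells held 16 h with or without 2.5 μM inhibitor, then lysed. Phosphorylation read on a human phospho-MAPK antibody array following the kit instructions. Dot signals quantified by densitometry and normalized to untreated WT DLD1 cells (set to 1). Significance by two-tailed Student's t test against WT untreated cells.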

[2] = test system: DLD-1; test: Reduction of proliferation in human DLD1 cells at 2.5 uM by ATP-based assay; assay type: functional, cell-based
Method in brief: (§2)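 Parental DLD1 and two independent MET-KD clones seeded at equal density in 96-well plates and given 2.5 μM inhibitor. Cell number measured as ATP-based luminescence (RLU). Mean of triplicates ± SD.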

[3] = test system: DLD-1; test: Reduction of proliferation in human DLD1 KD1 cell carrying inactive MET kinase at 2.5 uM by ATP-based assay; assay type: functional; method in brief: as §2
[4] = test system: DLD-1; test: Reduction of proliferation in human DLD1 KD2 cell carrying inactive MET kinase at 2.5 uM by ATP-based assay; assay type: functional; method in brief: as §2
[5] = biological target: T1, c-Jun N-terminal kinase, JNK (Homo sapiens) (UniProt P45983+P53779+P45984); test: Inhibition of human JNK phosphorylation in DLD1 cells at 2.5 uM; assay type: cell-based; conditions: DLD-1; method in brief: as §1
[6] = biological target: T1, c-Jun N-terminal kinase, JNK (Homo sapiens); test: Inhibition of human JNK phosphorylation in DLD1 KD cells carrying kinase inactive MET at 2.5 uM; assay type: cell-based; method in brief: as §1
[7] = test system: DLD-1; test: Inhibition of human MSK phosphorylation in DLD1 cells at 2.5 uM; assay type: cell-based; method in brief: as §1
[8] = biological target: Mitogen-activated protein kinase 14 (Homo sapiens) (UniProt Q16539); test: Inhibition of human p38-alpha phosphorylation in DLD1 cells at 2.5 uM; assay type: cell-based; conditions: DLD-1; method in brief: as §1
[9] = biological target: Mitogen-activated protein kinase 14 (Homo sapiens) (UniProt Q16539); test: Inhibition of human p38-alpha phosphorylation in DLD1 KD cells carrying inactive MET kinase at 2.5 uM; assay type: cell-based; method in brief: as §1
[10] = test system: DLD-1; test: Inhibition of human p70s6K phosphorylation in DLD1 cells at 2.5 uM; assay type: cell-based; method in brief: as §1
[11] = test system: DLD1 KD; test: Inhibition of human p70s6K phosphorylation in DLD1 KD cells carrying inactive MET kinase at 2.5 uM; assay type: cell-based; method in brief: as §1

Measured: Activity

Sequence of Mitogen-activated protein kinase 14 (Homo sapiens) (Q16539 whole entry): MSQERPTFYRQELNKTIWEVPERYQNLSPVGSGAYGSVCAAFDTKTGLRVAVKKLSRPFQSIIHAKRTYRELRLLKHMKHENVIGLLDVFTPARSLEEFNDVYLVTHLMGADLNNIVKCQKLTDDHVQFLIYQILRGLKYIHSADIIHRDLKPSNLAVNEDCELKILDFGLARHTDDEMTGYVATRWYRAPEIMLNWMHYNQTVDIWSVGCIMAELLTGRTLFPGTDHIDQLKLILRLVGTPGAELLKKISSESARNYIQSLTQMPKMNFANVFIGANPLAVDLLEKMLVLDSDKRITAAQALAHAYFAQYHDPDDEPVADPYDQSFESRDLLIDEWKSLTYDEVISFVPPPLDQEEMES

Cc1[nH]c(/C=C2\C(=O)Nc3ccc(S(=O)(=O)N(C)c4cccc(Cl)c4)cc32)c(C)c1C(=O)N1CCN(C)CC1
active: all assays above
